This is an account of results in ChEMBL document CHEMBL1154093, “New azoles with potent antifungal activity: design, synthesis and molecular docking” (2009).

The test system of one experiment is Aspergillus fumigatus. Description: Antifungal activity against Aspergillus fumigatus after 7 days by serial dilution method. Type of experiment: functional. Conditions: 168 h. In a few lines:
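Filamentous fungus (ATCC or clinical isolate) was tested by NCCLS microdilution in MOPS-buffered (0.165 M) RPMI 1640. Compounds were dissolved in DMSO and serially diluted in medium, and growth was scored at 7 days. MIC was the lowest concentration producing ≥80% inhibition of turbidity compared with the untreated control.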

In a further experiment the test system is Cryptococcus neoformans. Description: Antifungal activity against Cryptococcus neoformans after 72 hrs by serial dilution method. The class given is functional. In a few lines:
(§1)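 NCCLS broth microdilution in RPMI 1640 buffered with 0.165 M MOPS, with strains from ATCC or clinical isolates. Compounds were dissolved in DMSO and serially diluted in medium. Yeasts were incubated at 35 °C and read at 24 h for Candida or 72 h for C. neoformans. MIC was the lowest concentration giving ≥80% turbidity inhibition versus the growth control.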

In the next experiment the test system is Candida tropicalis. Briefly: Antifungal activity against Candida tropicalis after 24 hrs by serial dilution method. The class given is functional. In a few lines:
as §1

Experiment [1] has as its system Candida albicans. Description: Antifungal activity against multidrug-resistant Candida albicans after 24 hrs by serial dilution method. Type of experiment: functional. In a few lines:
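Broth serial dilution in 96-well plates per NCCLS recommendations; RPMI 1640 buffered with 0.165 M MOPS as medium. Compounds dissolved in DMSO, serially diluted in growth medium. Strains from ATCC or clinical isolates. Yeasts incubated at 35 °C, read at 24 h for Candida. MIC = lowest concentration giving turbidity at or below 80% inhibition versus growth control.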

The test system of a further experiment is Nannizzia gypsea. Description: Antifungal activity against Microsporum gypseum after 7 days by serial dilution method. The class given is functional. The note with it: 168 h. In a few lines:
(§2)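 Dermatophytes (ATCC or clinical isolates) were tested by NCCLS serial dilution in RPMI 1640 with 0.165 M MOPS, incubated at 28 °C and read at 7 days. Compounds were taken up in DMSO and diluted in medium. MIC was the lowest concentration reducing turbidity by at least 80% relative to the drug-free growth control.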

In the next experiment the test system is Candida parapsilosis. Briefly: Antifungal activity against Candida parapsilosis after 24 hrs by serial dilution method. Type of experiment: functional, organism-based. In a few lines:
as §1

The test system of the next experiment is Trichophyton rubrum. Briefly: Antifungal activity against Trichophyton rubrum after 7 days by serial dilution method. The class given is functional. Conditions: 168 h. In a few lines: as §2
Experiment [2] deals with Candida albicans. Description: Antifungal activity against Candida albicans after 24 hrs by serial dilution method. The class given is functional. In a few lines:
as §1

The structures appear in SMILES notation. Converted amounts (≈) assume the structure as drawn. The source made the active and inactive calls. The calls are words filed in the database; no cut-off is given here.

`Nc1ccccc1OCCCN1CCN(CC(O)(Cn2cncn2)c2ccc(F)cc2F)CC1` (racemic): the MIC80 (usually an inhibitory concentration at the 80% level, which refers to growth in some studies and to a panel of isolates in others) in the experiment with Aspergillus fumigatus was 64 µg/mL (≈ 135 µM); with Cryptococcus neoformans, 4 µg/mL (≈ 8.46 µM); against Candida tropicalis it was 0.25 µg/mL (≈ 0.529 µM); in the experiment with Candida albicans [1] it was 0.5 µg/mL (≈ 1.06 µM); with Nannizzia gypsea, 16 µg/mL (≈ 33.9 µM); against Trichophyton rubrum it was 1 µg/mL (≈ 2.12 µM). Also, in the experiment on Candida albicans [2], the MIC80 was found to be 0.25 µg/mL (≈ 0.529 µM). In addition, the outcome in the experiment with Candida parapsilosis was Active.
Turning to `O=C(Nc1ccc(OCCCN2CCN(CC(O)(Cn3cncn3)c3ccc(F)cc3F)CC2)cc1)c1ccccc1` (racemic), the MIC80 against Aspergillus fumigatus was greater than 64 µg/mL; in the experiment on Cryptococcus neoformans it was 16 µg/mL (≈ 27.7 µM); against Candida tropicalis it was 1 µg/mL (≈ 1.73 µM); in the experiment with Candida albicans [1], 0.5 µg/mL (≈ 0.867 µM); with Nannizzia gypsea, 64 µg/mL (≈ 111 µM); in the experiment with Trichophyton rubrum, 16 µg/mL (≈ 27.7 µM). Besides, the MIC80 against Candida albicans [2] came out at 0.25 µg/mL (≈ 0.434 µM). Further, in the experiment on Candida parapsilosis, the outcome was Active.
Take `Nc1cccc(OCCCN2CCN(CC(O)(Cn3cncn3)c3ccc(F)cc3F)CC2)c1` (racemic): the MIC80 with Aspergillus fumigatus is greater than 64 µg/mL; with Cryptococcus neoformans, 16 µg/mL (≈ 33.9 µM); against Candida tropicalis, 1 µg/mL (≈ 2.12 µM); in the experiment on Candida albicans [1] it was 0.25 µg/mL (≈ 0.529 µM); in the experiment on Nannizzia gypsea, 64 µg/mL (≈ 135 µM); in the experiment on Trichophyton rubrum, 4 µg/mL (≈ 8.46 µM). In the experiment with Candida albicans [2], this compound returned an MIC80 of 1 µg/mL (≈ 2.12 µM). Moreover, in the experiment with Candida parapsilosis, the outcome was Active.
For `CC(=O)Nc1ccc(OCCCN2CCN(CC(O)(Cn3cncn3)c3ccc(F)cc3F)CC2)cc1` (racemic), the MIC80 is greater than 64 µg/mL in the experiment with Aspergillus fumigatus; 1 µg/mL (≈ 1.94 µM) in the experiment with Cryptococcus neoformans; 0.25 µg/mL (≈ 0.486 µM) against Candida tropicalis; 2 µg/mL (≈ 3.89 µM) in the experiment on Candida albicans [1]; 4 µg/mL (≈ 7.77 µM) against Nannizzia gypsea; 0.25 µg/mL (≈ 0.486 µM) with Trichophyton rubrum. The compound further gave an MIC80 against Candida albicans [2] of 0.25 µg/mL (≈ 0.486 µM). The result with Candida parapsilosis was Active.
As for `OC(Cn1cncn1)(Cn1cncn1)c1ccc(F)cc1F` [FLUCONAZOLE], the MIC80 is greater than 64 µg/mL against Aspergillus fumigatus; 1 µg/mL (≈ 3.27 µM) in the experiment on Cryptococcus neoformans; 1 µg/mL (≈ 3.27 µM) with Candida tropicalis; greater than 64 µg/mL against Candida albicans [1]; 16 µg/mL (≈ 52.2 µM) in the experiment with Nannizzia gypsea; 4 µg/mL (≈ 13.1 µM) in the experiment on Trichophyton rubrum. The compound also registered an MIC80 against Candida albicans [2] of 1 µg/mL (≈ 3.27 µM). Besides, the result in the experiment with Candida parapsilosis was Active.
On to `CCC(C)n1ncn(-c2ccc(N3CCN(c4ccc(OCC5COC(Cn6cncn6)(c6ccc(Cl)cc6Cl)O5)cc4)CC3)cc2)c1=O` (stereo unspecified) [ITRACONAZOLE], for which the MIC80 is 2 µg/mL (≈ 2.83 µM) with Aspergillus fumigatus; 0.125 µg/mL (≈ 0.177 µM) against Cryptococcus neoformans; 0.125 µg/mL (≈ 0.177 µM) against Candida tropicalis; greater than 64 µg/mL in the experiment on Candida albicans [1]; 0.25 µg/mL (≈ 0.354 µM) in the experiment on Nannizzia gypsea; 0.125 µg/mL (≈ 0.177 µM) against Trichophyton rubrum. The same compound registered an MIC80 in the experiment on Candida albicans [2] of 0.125 µg/mL (≈ 0.177 µM). Also, in the experiment with Candida parapsilosis, the outcome was Active.
For the compound `C[C@@H](c1ncncc1F)[C@](O)(Cn1cncn1)c1ccc(F)cc1F` [VORICONAZOLE], the MIC80 against Aspergillus fumigatus was 0.5 µg/mL (≈ 1.43 µM); against Cryptococcus neoformans it was 0.0625 µg/mL (≈ 0.179 µM); in the experiment on Candida tropicalis, 0.0625 µg/mL (≈ 0.179 µM); against Candida albicans [1], greater than 64 µg/mL; in the experiment on Nannizzia gypsea, 0.0625 µg/mL (≈ 0.179 µM); in the experiment on Trichophyton rubrum it was 0.0625 µg/mL (≈ 0.179 µM). The compound further yielded an MIC80 in the experiment on Candida albicans [2] of 0.0625 µg/mL (≈ 0.179 µM). Also, in the experiment on Candida parapsilosis, the result was Active.
